Results taken from ChEMBL document CHEMBL1149862, “Guaiane sesquiterpene lactones and amino acid-sesquiterpene lactone conjugates from the aerial parts of Saussurea pulchella” (2008).

Key:
Type in all cases: functional
Details in all cases: read-out: ED50 (the source's name)
A549 = assay: Cytotoxicity against human A549 cells by SRB assay
How it was run: (§1)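 Sulforhodamine B (SRB) bioassay on cultured human cancer lines: A549 (non-small cell lung carcinoma), SK-OV-3 (ovary malignant ascites), SK-MEL-2 (skin melanoma) and HCT (colon adenocarcinoma). Cytotoxicity is reported as ED₅₀ in µM.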

SK-MEL-2 = assay: Cytotoxicity against human SK-MEL-2 cells by SRB assay; how it was run: as §1
HCT-15 = assay: Cytotoxicity against human HCT15 cells by SRB assay; how it was run: as §1
SK-OV-3 = assay: Cytotoxicity against human SKOV3 cells by SRB assay; how it was run: as §1

Structure (SMILES) | EC50 (A549) [µM] | EC50 (SK-MEL-2) [µM] | EC50 (HCT-15) [µM] | EC50 (SK-OV-3) [µM]
C=C1[C@@H]2[C@H]3OC(=O)[C@H](C)[C@@H]3[C@@H](O)CC(=C)[C@@H]2C[C@@H]1O | > 30 | > 30 | > 30 | > 30
C=C1C(=O)O[C@@H]2[C@H]3C(=C)[C@@H](O)C[C@H]3C(=C)C[C@H](OC(=O)CC(C)(C)O)[C@@H]12 | > 30 | 6.78 | 14.2 | 12.4
C=C1C(=O)O[C@@H]2[C@H]3C(=C)[C@@H](O)C[C@H]3C(=C)C[C@H](O)[C@@H]12 [DESACYLCYNAROPICRIN] | 25.7 | 9.74 | 11.3 | 11.3
C=C1[C@@H]2[C@H]3OC(=O)[C@H](C)[C@@H]3[C@@H](O[C@@H]3O[C@H](CO)[C@@H](O)[C@H](O)[C@H]3O)CC(=C)[C@@H]2C[C@@H]1O | > 30 | > 30 | > 30 | > 30
C=C1[C@@H]2[C@H]3OC(=O)[C@@H](CNCCCC(=O)O)[C@@H]3[C@@H](O)CC(=C)[C@@H]2C[C@@H]1O [PULCHELLAMINE B] | > 30 | > 30 | > 30 | > 30
C=C1[C@@H]2[C@H]3OC(=O)[C@H](C)[C@@H]3[C@@H](OC(=O)C(C)(O)CO)CC(=C)[C@@H]2C[C@@H]1O (stereo not given in full) | > 30 | > 30 | > 30 | > 30
C=C1[C@@H]2[C@H]3OC(=O)[C@@H](CN[C@@H](CC(N)=O)C(=O)O)[C@@H]3[C@@H](O)CC(=C)[C@@H]2C[C@@H]1O [PULCHELLAMINE A] | > 30 | > 30 | > 30 | > 30
C=C1[C@@H]2[C@H]3OC(=O)[C@@H](CN[C@@H](Cc4ccccc4)C(=O)O)[C@@H]3[C@@H](O)CC(=C)[C@@H]2C[C@@H]1O [PULCHELLAMINES D] | > 30 | > 30 | > 30 | > 30
C=C1[C@@H]2[C@H]3OC(=O)[C@@H](CN[C@@H](Cc4c[nH]c5ccccc45)C(=O)O)[C@@H]3[C@@H](O)CC(=C)[C@@H]2C[C@@H]1O [PULCHELLAMINE F] | > 30 | 18.6 | > 30 | 24.2
C=C1[C@@H]2[C@H]3OC(=O)[C@@H](CN4CCC[C@H]4C(=O)O)[C@@H]3[C@@H](OC(=O)C(C)(O)CO)CC(=C)[C@@H]2C[C@@H]1O (stereo not given in full) [PULCHELLAMINE C] | 27.6 | 5.73 | 18.3 | 11.8
C=C1[C@@H]2[C@H]3OC(=O)[C@@H](CN[C@H](C(=O)O)[C@H](C)CC)[C@@H]3[C@@H](O)CC(=C)[C@@H]2C[C@@H]1O [PULCHELLAMINE G] | > 30 | > 30 | > 30 | > 30
C=C(CO)C(=O)O[C@H]1CC(=C)[C@@H]2C[C@H](O)C(=C)[C@@H]2[C@H]2OC(=O)C(=C)[C@@H]21 [CYNAROPICRIN] | 24.5 | 4.07 | 12.1 | 7.42
C=C1[C@@H]2[C@H]3OC(=O)[C@@H](CN[C@H](C(=O)O)C(C)C)[C@@H]3[C@@H](O)CC(=C)[C@@H]2C[C@@H]1O [PULCHELLAMINE E] | > 30 | > 30 | > 30 | > 30
COc1cccc2c1C(=O)c1c(O)c3c(c(O)c1C2=O)C[C@@](O)(C(=O)CO)C[C@@H]3O[C@H]1C[C@H](N)[C@H](O)[C@H](C)O1 [DOXORUBICIN] | 0.007 | 0.117 | 0.164 | 0.056
C=C1C(=O)O[C@@H]2[C@H]3C(=C)[C@H](O)C[C@H]3C(=C)C[C@H](OC(=O)C(C)(O)CO)[C@@H]12 (stereo not given in full) | > 30 | 10.5 | 28.8 | 18
